Laboratory results taken from ChEMBL document CHEMBL1134344, “Crystal structure of human cyclin-dependent kinase 2 in complex with the adenine-derived inhibitor H717” (J Med Chem, 2001).

Key:
[1] = tested on: MCF7; assay: Inhibition of MCF-7 human breast tumor cell proliferation; type: functional, cell-based
Method in brief: (§1)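 Tumor cells harvested with trypsin-EDTA, trypan-blue-excluding cells counted, plated and left overnight at 37 °C; drug diluted in culture medium and added for 72 h (three days). Medium then removed, plates frozen at -80 °C ≥30 min, thawed, and CyQUANT-GR in lysis buffer added for 3-5 min at room temperature.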

[2] = molecular target: Cyclin-dependent kinase 2/cyclin E (Homo sapiens, UniProt P24941); assay: Inhibition of cyclic dependent kinase 2 (CDK2)/cyclin E; type: protein-complex assay
[3] = tested on: MDA-MB-231; assay: Inhibition of MDA-MB-231 human breast tumor cell proliferation; type: functional, cell-based; method in brief: as §1
[4] = molecular target: Cyclin-dependent kinase 1/cyclin B (Homo sapiens, UniProt P06493); assay: Inhibition of human cyclic dependent kinase 1 (CDK1)/cyclin B; type: protein-complex assay
[5] = tested on: HCT-15; assay: Inhibition of HCT-15 human colon tumor cell proliferation; type: functional, cell-based; method in brief: as §1
[6] = tested on: DMS-114; assay: Inhibition of DMS114 human lung tumor cell proliferation; type: functional, cell-based; method in brief: as §1
[7] = tested on: PC-3; assay: Inhibition of PC-3 human prostate tumor cell proliferation; type: functional, cell-based; method in brief: as §1
[8] = tested on: DU-145; assay: Inhibition of DU-145 human prostate tumor cell proliferation; type: functional, cell-based; method in brief: as §1
[9] = tested on: HT-29; assay: Inhibition of HT-29 human colon tumor cell proliferation; type: functional, cell-based; method in brief: as §1
[10] = molecular target: Cyclin-dependent kinase 4/cyclin D1 (Homo sapiens, UniProt P11802); assay: Inhibition of cyclic dependent kinase 4 (CDK4)/cyclin D1; type: protein-complex assay
Method in brief: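 Human CDK4 and cyclin D1 coexpressed in Sf9 cells (baculovirus, MOI 0.1 each, 72 h); 0.1 ng enzyme from clarified lysate. Substrate GST-Rb (0.5 µg) on glutathione-Sepharose beads. ATP 10 µM plus [γ33P]ATP; 30 min at 30 °C. Filtration, TNEN washes, scintillation counting; IC50 from increasing drug concentrations.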

[11] = tested on: A549; assay: Inhibition of A549 human lung tumor cell proliferation; type: functional, cell-based; method in brief: as §1

Chain of Cyclin-dependent kinase 4/cyclin D1 (P11802 whole entry): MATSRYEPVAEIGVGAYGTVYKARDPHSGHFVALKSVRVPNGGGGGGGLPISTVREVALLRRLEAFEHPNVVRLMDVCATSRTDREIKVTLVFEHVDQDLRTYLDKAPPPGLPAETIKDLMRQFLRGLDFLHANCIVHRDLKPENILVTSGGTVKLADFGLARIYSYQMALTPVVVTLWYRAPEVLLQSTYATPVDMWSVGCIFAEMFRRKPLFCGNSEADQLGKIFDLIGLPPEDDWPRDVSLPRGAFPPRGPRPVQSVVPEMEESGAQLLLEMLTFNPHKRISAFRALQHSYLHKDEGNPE
Chain of Cyclin-dependent kinase 4/cyclin D1 (P24385 whole entry, further chain): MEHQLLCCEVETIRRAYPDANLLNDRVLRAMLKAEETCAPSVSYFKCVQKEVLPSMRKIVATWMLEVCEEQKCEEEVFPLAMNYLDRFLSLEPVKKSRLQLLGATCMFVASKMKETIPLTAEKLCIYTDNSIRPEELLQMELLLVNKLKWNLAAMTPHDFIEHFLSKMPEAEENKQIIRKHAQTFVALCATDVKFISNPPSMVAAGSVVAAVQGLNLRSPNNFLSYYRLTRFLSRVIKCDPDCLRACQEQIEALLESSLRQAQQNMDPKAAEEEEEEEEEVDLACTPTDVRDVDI

IC50 [1] [nM] | IC50 [2] [nM] | IC50 [3] [nM] | IC50 [4] [nM] | IC50 [5] [nM] | IC50 [7] [nM] | IC50 [8] [nM] | IC50 [9] [nM] | IC50 [10] [nM] | IC50 [11] [nM] | Compound | IC50 [6] [nM]
1300 | 24 | 1700 | 70 | 3300 | 600 | 1300 | 2000 | 780 | 1600 | N[C@H]1CC[C@H](Nc2nc(NCC3CC3)c3ncn(C4CCCC4)c3n2)CC1 | 1400
3300 | 720 | 5200 | 2000 | 8600 | 3900 | 5600 | 5700 | 8800 | 6100 | C[C@H](Nc1nc(N[C@H]2CC[C@H](N)CC2)nc2c1ncn2C1CCCC1)c1ccccc1 | 6600
 |  |  | 52 |  |  |  |  |  |  | N[C@H]1CC[C@H](Nc2nc(NCc3ccccc3)c3ncn(C4CCCC4)c3n2)CC1 | 
600 | 50 | 1000 | 226 | 2100 | 1400 | 1600 | 1200 | 2000 | 1000 | N[C@H]1CC[C@H](Nc2nc(NCc3cccc(I)c3)c3ncn(C4CCCC4)c3n2)CC1 | 1000
